The source of these data is ChEMBL document CHEMBL1139360, “Mechanism of p300 specific histone acetyltransferase inhibition by small molecules” (J Med Chem, 2009).

Assay [1] has as its target T1, Histone acetyltransferase p300 (Homo sapiens, UniProt Q09472). Put plainly: Inhibition of HAT p300 catalytic domain assessed as drug-induced alteration of protein tertiary structure at 2.5 uM by Stern-Volmer plot. On the set-up: scale not given: the % may be the effect or the level left. The method in brief: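 p300 HAT domain (1.2 μM) preincubated 2 min at room temperature with 2.5 μM inhibitor in 20 mM Tris-HCl pH 7.5, 0.2 mM EDTA, 100 mM KCl. Acrylamide added stepwise; fluorescence read at 340 nm (excitation 295 nm) at 20 °C. Ksv taken from a Stern–Volmer plot and tryptophan accessibility from a modified Stern–Volmer plot.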

Assay [2] concerns the target T1, Histone acetyltransferase p300. Put plainly: Inhibition of HAT p300 catalytic domain activity expressed in Escherichia coli BL21 (DE3) co-transformed with human SirT2 by fluorography/autoradiography assay.
Assay [3] has the same target. In words: Inhibition of HAT p300 catalytic domain.
For assay [4] the target is unchanged. Put plainly: Binding affinity to HAT p300 catalytic domain by isothermal titration calorimetry. The method in brief: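 ITC at 20 °C. Ligand at 30–35 μM injected into 3 μM p300 HAT domain in 20 mM Tris-HCl pH 7.5, 0.2 mM EDTA, 100 mM KCl. 35 injections, 2 min apart; the first 1 μL injection was discarded. Ligand-into-buffer and buffer-into-buffer blanks were subtracted, and data fitted to a one-set-of-sites model.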
In general terms: ITC needs no label: the signal is the heat of the interaction.

For assay [5] the target is unchanged. Put plainly: Binding affinity to HAT p300 catalytic domain by fluorometric titration. A digest of the protocol: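 p300 HAT domain (aa 1284–1673, 6His, from E. coli BL21(DE3) co-expressing SirT2), 1.2 μM, titrated with ligand in 20 mM Tris-HCl pH 7.5, 0.2 mM EDTA, 100 mM KCl. Tryptophan emission read at 340 nm (excitation 295 nm). Kd obtained by nonlinear least-squares fit; ΔFmax taken from a double-reciprocal plot.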

Assay [6] addresses Histone acetyltransferase KAT2B (Homo sapiens) (UniProt Q92831). In words: Inhibition of HAT PCAF up to 10 uM after 2 mins in absence of acetyl-CoA. On the set-up: scale not given: the % may be the effect or the level left. A digest of the protocol:
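PCAF preincubated with inhibitor at 10 μM without acetyl-CoA over a time course, then assayed for HAT activity on purified HeLa core histones in triplicate. Activity compared with a DMSO control.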

The target is the same in assay [7]. Put plainly: Inhibition of HAT PCAF up to 40 uM relative to control. Also on record: scale not given: the % may be the effect or the level left. The method in brief: (§1)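 Filter-binding HAT assay with PCAF, purified HeLa core histones and ³H-acetyl-CoA, run at increasing inhibitor concentrations. Activity compared with a DMSO solvent control.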
The target is the same in assay [8]. Put plainly: Inhibition of HAT PCAF relative to control. On the set-up: scale not given: the % may be the effect or the level left. A digest of the protocol:
as §1

Chain of Histone acetyltransferase KAT2B (Homo sapiens) (Q92831 whole entry, looked up): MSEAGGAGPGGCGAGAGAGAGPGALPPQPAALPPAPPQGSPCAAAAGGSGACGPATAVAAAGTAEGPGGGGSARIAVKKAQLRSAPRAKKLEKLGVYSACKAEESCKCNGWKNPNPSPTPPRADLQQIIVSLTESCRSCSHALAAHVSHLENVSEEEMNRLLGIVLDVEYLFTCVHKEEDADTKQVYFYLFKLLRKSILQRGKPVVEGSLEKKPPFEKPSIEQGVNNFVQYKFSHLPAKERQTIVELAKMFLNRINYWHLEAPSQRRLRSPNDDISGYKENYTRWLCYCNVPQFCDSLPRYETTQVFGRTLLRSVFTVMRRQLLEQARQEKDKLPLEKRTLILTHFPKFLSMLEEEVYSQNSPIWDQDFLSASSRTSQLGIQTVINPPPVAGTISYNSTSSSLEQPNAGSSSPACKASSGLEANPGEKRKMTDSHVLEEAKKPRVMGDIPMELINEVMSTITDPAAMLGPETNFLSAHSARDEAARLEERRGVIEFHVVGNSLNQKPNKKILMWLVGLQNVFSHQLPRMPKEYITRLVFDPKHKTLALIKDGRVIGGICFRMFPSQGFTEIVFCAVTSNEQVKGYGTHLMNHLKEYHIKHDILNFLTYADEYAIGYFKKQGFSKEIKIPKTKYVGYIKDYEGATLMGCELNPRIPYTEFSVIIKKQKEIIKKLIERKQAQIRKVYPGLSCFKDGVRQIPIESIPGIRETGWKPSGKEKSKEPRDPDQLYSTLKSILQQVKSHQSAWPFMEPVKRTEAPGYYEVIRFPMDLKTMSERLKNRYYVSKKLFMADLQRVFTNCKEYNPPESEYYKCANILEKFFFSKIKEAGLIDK
T1 sequence (Q09472 whole entry, the tested form may be a part): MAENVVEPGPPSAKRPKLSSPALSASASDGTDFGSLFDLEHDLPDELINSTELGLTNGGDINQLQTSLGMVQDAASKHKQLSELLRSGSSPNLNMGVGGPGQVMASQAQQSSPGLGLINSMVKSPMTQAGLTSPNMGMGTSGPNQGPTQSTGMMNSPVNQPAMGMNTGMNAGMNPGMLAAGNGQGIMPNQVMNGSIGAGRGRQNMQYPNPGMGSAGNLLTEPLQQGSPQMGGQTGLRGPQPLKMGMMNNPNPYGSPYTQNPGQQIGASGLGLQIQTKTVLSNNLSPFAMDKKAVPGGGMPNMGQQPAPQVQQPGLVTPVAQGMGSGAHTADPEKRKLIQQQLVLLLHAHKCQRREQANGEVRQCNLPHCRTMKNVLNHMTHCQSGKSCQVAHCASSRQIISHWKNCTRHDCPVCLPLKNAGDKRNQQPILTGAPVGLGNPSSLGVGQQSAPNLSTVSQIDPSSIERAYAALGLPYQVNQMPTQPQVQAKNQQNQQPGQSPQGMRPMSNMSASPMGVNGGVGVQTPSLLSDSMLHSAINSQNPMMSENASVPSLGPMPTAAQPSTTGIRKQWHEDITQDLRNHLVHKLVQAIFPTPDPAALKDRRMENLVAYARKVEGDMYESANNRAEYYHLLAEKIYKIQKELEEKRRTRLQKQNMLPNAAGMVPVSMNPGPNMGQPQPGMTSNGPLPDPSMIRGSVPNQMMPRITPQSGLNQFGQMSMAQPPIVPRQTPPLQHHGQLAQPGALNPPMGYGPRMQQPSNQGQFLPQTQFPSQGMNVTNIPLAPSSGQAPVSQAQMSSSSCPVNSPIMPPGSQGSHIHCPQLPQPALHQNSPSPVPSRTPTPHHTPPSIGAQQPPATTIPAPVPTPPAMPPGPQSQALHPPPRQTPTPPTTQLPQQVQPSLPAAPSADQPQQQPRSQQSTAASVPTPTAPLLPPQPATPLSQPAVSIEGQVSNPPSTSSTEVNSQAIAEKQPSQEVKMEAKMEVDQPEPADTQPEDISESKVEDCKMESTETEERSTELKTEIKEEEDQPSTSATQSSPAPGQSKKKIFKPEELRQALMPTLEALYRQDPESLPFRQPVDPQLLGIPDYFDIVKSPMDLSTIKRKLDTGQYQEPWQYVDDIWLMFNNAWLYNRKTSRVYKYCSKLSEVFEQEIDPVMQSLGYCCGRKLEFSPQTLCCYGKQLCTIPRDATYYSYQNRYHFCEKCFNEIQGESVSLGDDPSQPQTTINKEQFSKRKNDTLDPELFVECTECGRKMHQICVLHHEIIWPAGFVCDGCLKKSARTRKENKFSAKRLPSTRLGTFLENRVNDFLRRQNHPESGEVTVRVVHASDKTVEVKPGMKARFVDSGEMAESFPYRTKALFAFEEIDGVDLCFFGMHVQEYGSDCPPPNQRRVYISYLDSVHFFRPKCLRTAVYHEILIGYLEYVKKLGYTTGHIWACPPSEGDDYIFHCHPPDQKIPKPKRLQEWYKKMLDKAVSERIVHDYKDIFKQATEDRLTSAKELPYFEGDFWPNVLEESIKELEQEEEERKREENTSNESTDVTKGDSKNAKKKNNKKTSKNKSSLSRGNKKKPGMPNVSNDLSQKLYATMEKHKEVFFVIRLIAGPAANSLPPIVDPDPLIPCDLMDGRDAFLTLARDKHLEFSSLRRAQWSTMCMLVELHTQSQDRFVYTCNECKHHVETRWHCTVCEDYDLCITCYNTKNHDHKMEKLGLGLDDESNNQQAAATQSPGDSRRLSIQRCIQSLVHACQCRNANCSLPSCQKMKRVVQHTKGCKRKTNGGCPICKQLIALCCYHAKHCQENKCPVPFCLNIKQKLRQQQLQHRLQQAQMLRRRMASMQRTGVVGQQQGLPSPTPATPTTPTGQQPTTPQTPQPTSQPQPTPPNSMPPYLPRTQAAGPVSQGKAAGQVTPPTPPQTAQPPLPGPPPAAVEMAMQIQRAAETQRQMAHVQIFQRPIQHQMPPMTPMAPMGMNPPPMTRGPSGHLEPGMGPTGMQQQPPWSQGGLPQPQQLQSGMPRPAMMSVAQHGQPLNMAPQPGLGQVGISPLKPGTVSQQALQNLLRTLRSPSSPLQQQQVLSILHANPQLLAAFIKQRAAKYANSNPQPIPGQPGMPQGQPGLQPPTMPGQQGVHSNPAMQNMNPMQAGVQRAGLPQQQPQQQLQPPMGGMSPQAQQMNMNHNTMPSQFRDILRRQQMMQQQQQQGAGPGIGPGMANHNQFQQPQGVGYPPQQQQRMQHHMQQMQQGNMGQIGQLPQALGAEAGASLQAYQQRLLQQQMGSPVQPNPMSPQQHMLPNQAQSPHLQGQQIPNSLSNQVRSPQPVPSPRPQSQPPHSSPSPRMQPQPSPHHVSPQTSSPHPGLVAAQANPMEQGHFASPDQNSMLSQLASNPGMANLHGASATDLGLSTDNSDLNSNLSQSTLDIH

One may read the Ki as the equilibrium dissociation constant of an inhibitor or competing ligand from its target. For orientation: Kd means the constant that tells how readily two partners part at equilibrium. For `C=C(C)[C@@H](CC=C(C)C)C[C@@]12C[C@@H](CC=C(C)C)C(C)(C)[C@@](CC=C(C)C)(C(=O)C(C(=O)c3ccc(O)c(O)c3)=C1O)C2=O` [GARCINOL], the Activity in assay [1] was 78%; in assay [2] it was “Dose-dependent effect”; in assay [6], 80%; in assay [7], 90%. Besides, in assay [3], affinity was put at a Ki of 4.9 µM. For the same compound, the Kd in assay [4] stood at 6.6 µM; in assay [5] it was 1.8 µM.

Regarding `CC(C)=CC[C@H]1C[C@@]23C[C@@H](CC=C(C)C)C(C)(C)[C@@](CC=C(C)C)(C(=O)C(C(=O)c4ccc(O)c(O)c4)=C2OC1(C)C)C3=O` [CAMBOGIN], the Activity was 75% in assay [1], “Dose-dependent effect” in assay [2] and 50% in assay [8]. Moreover, the affinity in assay [3] corresponds to a Ki of 3.9 µM. The Kd in assay [4] was determined as 5.9 µM; in assay [5] it was 1.1 µM.
